Measured values as given in ChEMBL document CHEMBL3351434, “Synthesis of novel chromeno-annulated cis-fused pyrano[3,4-c]benzopyran and naphtho pyran derivatives via domino aldol-type/hetero Diels-Alder reaction and their cytotoxicity evaluation” (Bioorg Med Chem Lett, 2014).
pIC50: −log10 of the molar value.

Tests used:
[1] = Cytotoxicity against HEK cells by MTT assay; assay type: cell-based; settings: human, hek293
Procedure, shortened: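 Cells were HEK293, a line derived from normal human embryonic kidney, used as the non-cancer counter-screen. Viability was read by MTT following a previously reported protocol.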

MDA-MB-231 = test: Cytotoxicity against human MDA-MB-231 cells by MTT assay; assay type: functional, cell-based
MCF7 = test: Cytotoxicity against human MCF7 cells by MTT assay; assay type: functional, cell-based
A549 = test: Cytotoxicity against human A549 cells by MTT assay; assay type: functional, cell-based
HeLa = test: Cytotoxicity against human HeLa cells by MTT assay; assay type: functional, cell-based

Row | SMILES | Activity [1] | pIC50 (MDA-MB-231) | pIC50 (MCF7) | pIC50 (A549) | pIC50 (HeLa)
1 | CCC(=O)c1ccc2c(c1O)[C@@H]1c3c(ccc4c(=O)c(-c5ccccc5)c(C)oc34)OC[C@@H]1C(C)(C)O2 | Non-toxic | 5.21 | 4.69 | 4.72 | 4.74
2 | CCC(=O)c1ccc2c(c1O)[C@@H]1c3c(ccc4c(=O)c(C)c(C)oc34)OC[C@@H]1C(C)(C)O2 |  | < 4.00 | < 4.00 | < 4.00 | < 4.00
3 | CC(=O)c1ccc2c(c1O)[C@@H]1c3c(ccc4c(=O)c(C)c(C)oc34)OC[C@@H]1C(C)(C)O2 |  | < 4.00 | < 4.00 | < 4.00 | < 4.00
4 | Cc1oc2c3c(ccc2c(=O)c1C)OC[C@H]1[C@@H]3c2c(ccc(C(=O)Cc3ccccc3)c2O)OC1(C)C |  | < 4.00 | < 4.00 | < 4.00 | < 4.00
5 | Cc1oc2c3c(ccc2c(=O)c1C)OC[C@H]1[C@@H]3c2c(ccc(C(=O)c3ccccc3)c2O)OC1(C)C |  | < 4.00 | < 4.00 | < 4.00 | < 4.00
6 | CCC(=O)c1ccc2c(c1O)[C@H]1c3c(ccc4c(=O)c(C)coc34)OC[C@H]1C(C)(C)O2 |  | < 4.00 | < 4.00 | < 4.00 | < 4.00
7 | CC(=O)c1ccc2c(c1O)[C@H]1c3c(ccc4c(=O)c(C)coc34)OC[C@H]1C(C)(C)O2 |  | < 4.00 | < 4.00 | < 4.00 | < 4.00
8 | Cc1coc2c3c(ccc2c1=O)OC[C@H]1[C@@H]3c2c(ccc(C(=O)Cc3ccccc3)c2O)OC1(C)C |  | < 4.00 | < 4.00 | < 4.00 | < 4.00
9 | Cc1coc2c3c(ccc2c1=O)OC[C@H]1[C@@H]3c2c(ccc(C(=O)c3ccccc3)c2O)OC1(C)C | Non-toxic | 5.25 | 5.20 | 4.77 | 5.82
10 | CC(=O)c1ccc2c(c1O)[C@@H]1c3c(ccc4c(=O)c(-c5ccccc5)c(C)oc34)OC[C@@H]1C(C)(C)O2 | Non-toxic | 4.33 | 4.95 | 5.60 | 5.32
11 | Cc1oc2c3c(ccc2c(=O)c1C)OC[C@H]1[C@@H]3c2ccc3ccccc3c2OC1(C)C |  | < 4.00 | < 4.00 | < 4.00 | < 4.00
12 | Cc1coc2c3c(ccc2c1=O)OC[C@H]1[C@@H]3c2ccc3ccccc3c2OC1(C)C |  | < 4.00 | < 4.00 | < 4.00 | < 4.00
13 | COc1cccc2c1C(=O)c1c(O)c3c(c(O)c1C2=O)C[C@@](O)(C(=O)CO)C[C@@H]3O[C@H]1C[C@H](N)[C@H](O)[C@H](C)O1 [DOXORUBICIN] |  | 6.30 | 5.98 |  | 
